Here are results for six molecules from BindingDB's records for doi:10.1021/jm9014197 (Wyeth Research, 2009).

pEC50: −log10 of the molar value.

One may read the pEC50 as the negative decadic logarithm of the EC50, by convention in mol/L.

For the test, the target named is T1, Dickkopf-related protein 1 (Homo sapiens, UniProt O94907).
T1 sequence (O94907 whole entry): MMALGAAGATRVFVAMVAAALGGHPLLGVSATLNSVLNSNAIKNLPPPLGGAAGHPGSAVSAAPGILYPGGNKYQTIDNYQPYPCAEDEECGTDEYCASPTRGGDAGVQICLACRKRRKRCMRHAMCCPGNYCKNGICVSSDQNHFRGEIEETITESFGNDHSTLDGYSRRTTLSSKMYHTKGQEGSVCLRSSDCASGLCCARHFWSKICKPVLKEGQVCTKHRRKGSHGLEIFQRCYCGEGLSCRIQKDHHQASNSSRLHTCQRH
As to the kind of experiment: Inhibition of Dkk1-mediated Wnt/beta-catenin signaling in osteosarcoma cells assessed as potentiation of TCF-luciferase response. In short, it runs like this: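 Cells were transfected with a TCF-luciferase response element plus a renilla standard as the control read-out. Agonism was read as increased luciferase light output relative to DMSO alone. EC50 values are the average of at least two experiments run in triplicate.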
`Cc1ccc(-c2ccnc(N(C)c3ccc(S(N)(=O)=O)cc3)n2)s1` [4-(methyl(4-(5-methylthiophen-2-yl)pyrimidin-2-yl)amino)benzenesulfonamide]: the pEC50 is 5.01.

With `NC1CCN(c2nccc(-c3ccc4ccccc4c3)n2)CC1` [1-(4-(naphthalen-2-yl)pyrimidin-2-yl)piperidin-4-amine], the pEC50 was 6.00.

`CC(=O)NCC1CCN(c2nccc(-c3ccc4ccccc4c3)n2)CC1` [N-((1-(4-(naphthalen-2-yl)pyrimidin-2-yl)piperidin-4-yl)methyl)acetamide]: the pEC50 was 5.72.

Consider `Cc1ccc(-c2ccnc(Nc3ccc(S(N)(=O)=O)cc3)n2)s1` [4-(4-(5-methylthiophen-2-yl)pyrimidin-2-ylamino)benzenesulfonamide], for which the pEC50 is 5.11.

For `NCC1CCN(c2nccc(-c3ccc4ccccc4c3)n2)CC1` [(1-(4-(naphthalen-2-yl)pyrimidin-2-yl)piperidin-4-yl)methanamine], the pEC50 was 6.20.

With `NS(=O)(=O)c1ccc(Nc2nccc(-c3ccc4ccccc4c3)n2)cc1` [4-(4-(naphthalen-2-yl)pyrimidin-2-ylamino)benzenesulfonamide], the negative logarithm of the EC50 (pEC50) was 6.00.
